Where a SMILES comes first, the peptide text is derived from it. [ ]: non-standard residue; d: D form. d(hArg(Et2)) = CCN=C(NCC)NCCCC[C@@H](N)C(=O)O; hArg(Et2) = CCN=C(NCC)NCCCC[C@H](N)C(=O)O; dPhe(4-Cl) = N[C@H](Cc1ccc(Cl)cc1)C(=O)O; d2Nal = N[C@H](Cc1ccc2ccccc2c1)C(=O)O; Lys(iPr) = CC(C)NCCCC[C@H](N)C(=O)O; NMeY = CN[C@@H](Cc1ccc(O)cc1)C(=O)O; d3Pal = N[C@H](Cc1cccnc1)C(=O)O
Experiments:
Rattus norvegicus = organism: Rattus norvegicus; test: Compound was tested for inhibition of Leutenizing hormone release at 72 hours (long duration) in castrated male rat assay; format: functional; design: concentration or dose not given beside the values
Outline: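 Male Sprague-Dawley rats (180-200 g), castrated under ether 10 days earlier, 5 per group. 50 µg/rat given sc in 100 µL 40 mM phosphate buffer with 0.1% BSA and 0.6% DMSO; acyline run as internal standard. Tail blood taken predose and at 24, 48, 72, 96 (sometimes 120) h; plasma LH by RIA. Duration classed by >80% LH inhibition at each time.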

[1] = target: T1, Gonadotropin-releasing hormone receptor (Homo sapiens, UniProt P30968); test: Antagonism of human GnHR receptor, determined in a reporter gene assay in HEK293 cells; format: functional, cell-based
T1 sequence (P30968 whole entry): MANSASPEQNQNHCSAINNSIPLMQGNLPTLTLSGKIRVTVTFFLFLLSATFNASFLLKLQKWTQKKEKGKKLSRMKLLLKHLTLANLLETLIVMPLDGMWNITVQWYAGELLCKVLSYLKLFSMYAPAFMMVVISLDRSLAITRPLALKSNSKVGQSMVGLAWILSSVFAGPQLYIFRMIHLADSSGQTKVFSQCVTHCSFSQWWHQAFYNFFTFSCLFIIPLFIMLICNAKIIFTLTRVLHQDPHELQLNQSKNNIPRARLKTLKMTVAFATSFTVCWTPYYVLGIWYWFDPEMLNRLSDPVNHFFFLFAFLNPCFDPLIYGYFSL
Outline: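 HEK293 cells stably expressing cloned human GnRH receptor plus luciferase reporter under LH alpha subunit promoter, plated 24 h before assay. Compound in 1% DMSO added 10 min at 37 °C, then GnRH at 3 nM final; 5 h incubation, luciferase luminescence read. Six concentrations in duplicate; blank-subtracted cps as % of GnRH control; mean of two determinations.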

[2] = target: T1, Gonadotropin-releasing hormone receptor; test: Competitive antagonism of GnRH-induced response in the reporter gene assay; format: functional; details: read-out: pA2 (converted)
Outline: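 Same HEK293 human GnRH receptor luciferase reporter cells. Seven-point GnRH curve (10 µM to 10 pM final) run in duplicate without or with four to five increasing compound concentrations (10 min preincubation, 37 °C), then 5 h and luminescence. GnRH EC50 at each level by four-parameter logistic fit, giving pA2; mean of two determinations in duplicate.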

SMILES | Inhibition (Rattus norvegicus) | IC50 [1] | Kb [2]
CC(=O)NCc1ccc(C[C@@H](NC(=O)[C@H](Cc2ccc(NC(=O)[C@H]3CC(=O)NC(=O)N3)cc2)NC(=O)[C@H](CO)NC(=O)[C@@H](Cc2cccnc2)NC(=O)[C@@H](Cc2ccc(Cl)cc2)NC(=O)[C@@H](Cc2ccc3ccccc3c2)NC(C)=O)C(=O)N[C@@H](CC(C)C)C(=O)N[C@@H](CCCCNC(C)C)C(=O)N2CCC[C@H]2C(=O)N[C@H](C)C(N)=O)cc1 [listing 1 of 2 here] | >80% |  | 
CC(=O)Nc1ccc(C[C@@H](NC(=O)[C@H](Cc2ccc(NC(=O)c3cc(=O)[nH]c(=O)[nH]3)cc2)NC(=O)[C@H](CO)NC(=O)[C@@H](Cc2cccnc2)NC(=O)[C@@H](Cc2ccc(Cl)cc2)NC(=O)[C@@H](Cc2ccc3ccccc3c2)NC(C)=O)C(=O)N[C@@H](CC(C)C)C(=O)N[C@@H](CCCCNC(C)C)C(=O)N2CCC[C@H]2C(=O)N[C@H](C)C(N)=O)cc1 |  | 10.7 nM | 
CC(=O)N[C@H](Cc1ccc2ccccc2c1)C(=O)N[C@H](Cc1ccc(Cl)cc1)C(=O)N[C@H](Cc1cccnc1)C(=O)N[C@@H](CO)C(=O)N[C@@H](Cc1ccc(NC(=O)[C@@H]2CC(=O)NC(=O)N2)cc1)C(=O)N[C@H](CCCNC(N)=O)C(=O)N[C@@H](CC(C)C)C(=O)N[C@@H](CCCCNC(C)C)C(=O)N1CCC[C@H]1C(=O)N[C@H](C)C(N)=O |  | 5.8 nM | 0.794 nM
CC(=O)N[C@H](Cc1ccc2ccccc2c1)C(=O)N[C@H](Cc1ccc(Cl)cc1)C(=O)N[C@H](Cc1cccnc1)C(=O)N[C@@H](CO)C(=O)N[C@@H](Cc1ccc(NC(=O)[C@@H]2CC(=O)NC(=O)N2)cc1)C(=O)N[C@H](Cc1ccc2ccccc2c1)C(=O)N[C@@H](CC(C)C)C(=O)N[C@@H](CCCCNC(C)C)C(=O)N1CCC[C@H]1C(=O)N[C@H](C)C(N)=O |  | 13 nM | 
CC(=O)N[C@H](Cc1ccc2ccccc2c1)C(=O)N[C@H](Cc1ccc(Cl)cc1)C(=O)N[C@H](Cc1cccnc1)C(=O)N[C@@H](CO)C(=O)N[C@@H](Cc1ccc(NC(=O)[C@@H]2CC(=O)NC(=O)N2)cc1)C(=O)N[C@H](Cc1ccc(CNC(N)=O)cc1)C(=O)N[C@@H](CC(C)C)C(=O)N[C@@H](CCCCNC(C)C)C(=O)N1CCC[C@H]1C(=O)N[C@H](C)C(N)=O |  | 5.6 nM | 1.26 nM
CC(=O)N[C@H](Cc1ccc2ccccc2c1)C(=O)N[C@H](Cc1ccc(Cl)cc1)C(=O)N[C@H](Cc1cccnc1)C(=O)N[C@@H](CO)C(=O)N[C@@H](Cc1ccc(NC(=O)[C@H]2CC(=O)NC(=O)N2)cc1)C(=O)N[C@H](Cc1ccc(CNC(N)=O)cc1)C(=O)N[C@@H](CC(C)C)C(=O)N[C@@H](CCCCNC(C)C)C(=O)N1CCC[C@H]1C(=O)N[C@H](C)C(N)=O |  | 7.7 nM | 
CCNC(=O)[C@@H]1CCCN1C(=O)[C@H](CCCCNC(C)C)NC(=O)[C@H](CC(C)C)NC(=O)[C@@H](Cc1ccc(CNC(N)=O)cc1)NC(=O)[C@H](Cc1ccc(NC(=O)[C@@H]2CC(=O)NC(=O)N2)cc1)NC(=O)[C@H](CO)NC(=O)[C@@H](Cc1cccnc1)NC(=O)[C@@H](Cc1ccc(Cl)cc1)NC(=O)[C@@H](Cc1ccc2ccccc2c1)NC(C)=O |  | 8.8 nM | 0.631 nM
CC(=O)NCc1ccc(C[C@@H](NC(=O)[C@H](Cc2ccc(NC(=O)[C@@H]3CC(=O)NC(=O)N3)cc2)NC(=O)[C@H](CO)NC(=O)[C@@H](Cc2cccnc2)NC(=O)[C@@H](Cc2ccc(Cl)cc2)NC(=O)[C@@H](Cc2ccc3ccccc3c2)NC(C)=O)C(=O)N[C@@H](CC(C)C)C(=O)N[C@@H](CCCCNC(C)C)C(=O)N2CCC[C@H]2C(=O)N[C@H](C)C(N)=O)cc1 [listing 1 of 2 here] | >80% |  | 
CC(=O)Nc1ccc(C[C@@H](NC(=O)[C@H](Cc2ccc(CNC(=O)[C@@H]3CC(=O)NC(=O)N3)cc2)NC(=O)[C@H](CO)NC(=O)[C@@H](Cc2cccnc2)NC(=O)[C@@H](Cc2ccc(Cl)cc2)NC(=O)[C@@H](Cc2ccc3ccccc3c2)NC(C)=O)C(=O)N[C@@H](CC(C)C)C(=O)N[C@@H](CCCCNC(C)C)C(=O)N2CCC[C@H]2C(=O)N[C@H](C)C(N)=O)cc1 [listing 1 of 2 here] |  | 7.9 nM | 0.316 nM
CC(=O)N[C@H](Cc1ccc2ccccc2c1)C(=O)N[C@H](Cc1ccc(Cl)cc1)C(=O)N[C@H](Cc1cccnc1)C(=O)N[C@@H](CO)C(=O)N(C)[C@@H](Cc1ccc(O)cc1)C(=O)N[C@H](CC(N)=O)C(=O)N[C@@H](CC(C)C)C(=O)N[C@@H](CCCCNC(C)C)C(=O)N1CCC[C@H]1C(=O)N[C@H](C)C(N)=O [ABARELIX] (Ac-[d2Nal][dPhe(4-Cl)][d3Pal]S[NMeY][dN]L[Lys(iPr)]P[dA]-NH2) |  | 3.5 nM | 0.794 nM
CNC(=O)NCc1ccc(C[C@@H](NC(=O)[C@H](Cc2ccc(NC(=O)[C@@H]3CC(=O)NC(=O)N3)cc2)NC(=O)[C@H](CO)NC(=O)[C@@H](Cc2cccnc2)NC(=O)[C@@H](Cc2ccc(Cl)cc2)NC(=O)[C@@H](Cc2ccc3ccccc3c2)NC(C)=O)C(=O)N[C@@H](CC(C)C)C(=O)N[C@@H](CCCCNC(C)C)C(=O)N2CCC[C@H]2C(=O)N[C@H](C)C(N)=O)cc1 |  | 7.9 nM | 0.794 nM
CC(=O)Nc1ccc(C[C@@H](NC(=O)[C@H](Cc2ccc(CNC(=O)[C@@H]3CC(=O)NC(=O)N3)cc2)NC(=O)[C@H](CO)NC(=O)[C@@H](Cc2cccnc2)NC(=O)[C@@H](Cc2ccc(Cl)cc2)NC(=O)[C@@H](Cc2ccc3ccccc3c2)NC(C)=O)C(=O)N[C@@H](CC(C)C)C(=O)N[C@@H](CCCCNC(C)C)C(=O)N2CCC[C@H]2C(=O)N[C@H](C)C(N)=O)cc1 [listing 2 of 2 here] | >80% |  | 
CC(=O)N[C@H](Cc1ccc2ccccc2c1)C(=O)N[C@H](Cc1ccc(Cl)cc1)C(=O)N[C@H](Cc1cccnc1)C(=O)N[C@@H](CO)C(=O)N[C@@H](Cc1ccc(NC(=O)[C@@H]2CC(=O)NC(=O)N2)cc1)C(=O)N[C@H](Cc1ccc(NC(N)=O)cc1)C(=O)N[C@@H](CC(C)C)C(=O)N[C@@H](CCCCNC(C)C)C(=O)N1CCC[C@H]1C(=O)N[C@@H](C)CO | >80% |  | 
CC(=O)Nc1ccc(C[C@H](NC(=O)[C@H](CO)NC(=O)[C@@H](Cc2cccnc2)NC(=O)[C@@H](Cc2ccc(Cl)cc2)NC(=O)[C@@H](Cc2ccc3ccccc3c2)NC(C)=O)C(=O)N[C@H](Cc2ccc(CNC(N)=O)cc2)C(=O)N[C@@H](CC(C)C)C(=O)N[C@@H](CCCCNC(C)C)C(=O)N2CCC[C@H]2C(=O)N[C@H](C)C(N)=O)cc1 |  | 6.4 nM | 0.631 nM
CC(=O)NCc1ccc(C[C@@H](NC(=O)[C@H](Cc2ccc(NC(=O)[C@H]3CC(=O)NC(=O)N3)cc2)NC(=O)[C@H](CO)NC(=O)[C@@H](Cc2cccnc2)NC(=O)[C@@H](Cc2ccc(Cl)cc2)NC(=O)[C@@H](Cc2ccc3ccccc3c2)NC(C)=O)C(=O)N[C@@H](CC(C)C)C(=O)N[C@@H](CCCCNC(C)C)C(=O)N2CCC[C@H]2C(=O)N[C@H](C)C(N)=O)cc1 [listing 2 of 2 here] |  | 7 nM | 1.58 nM
CCN=C(NCC)NCCCC[C@H](NC(=O)[C@H](CC(C)C)NC(=O)[C@@H](CCCCNC(=NCC)NCC)NC(=O)[C@H](Cc1ccc(O)cc1)NC(=O)[C@H](CO)NC(=O)[C@@H](Cc1cccnc1)NC(=O)[C@@H](Cc1ccc(Cl)cc1)NC(=O)[C@@H](Cc1ccc2ccccc2c1)NC(C)=O)C(=O)N1CCC[C@H]1C(=O)N[C@H](C)C(N)=O [GANIRELIX ACETATE] (Ac-[d2Nal][dPhe(4-Cl)][d3Pal]SY[d(hArg(Et2))]L[hArg(Et2)]P[dA]-NH2) |  | 3.6 nM | 0.501 nM
CCNC(=O)[C@@H]1CCCN1C(=O)[C@H](CCCCNC(C)C)NC(=O)[C@H](CC(C)C)NC(=O)[C@@H](Cc1ccc(NC(N)=O)cc1)NC(=O)[C@H](Cc1ccc(NC(=O)[C@@H]2CC(=O)NC(=O)N2)cc1)NC(=O)[C@H](CO)NC(=O)[C@@H](Cc1cccnc1)NC(=O)[C@@H](Cc1ccc(Cl)cc1)NC(=O)[C@@H](Cc1ccc2ccccc2c1)NC(C)=O | >80% |  | 
CC(=O)NCc1ccc(C[C@@H](NC(=O)[C@H](Cc2ccc(NC(=O)[C@@H]3CC(=O)NC(=O)N3)cc2)NC(=O)[C@H](CO)NC(=O)[C@@H](Cc2cccnc2)NC(=O)[C@@H](Cc2ccc(Cl)cc2)NC(=O)[C@@H](Cc2ccc3ccccc3c2)NC(C)=O)C(=O)N[C@@H](CC(C)C)C(=O)N[C@@H](CCCCNC(C)C)C(=O)N2CCC[C@H]2C(=O)N[C@H](C)C(N)=O)cc1 [listing 2 of 2 here] |  | 9.5 nM | 1 nM
CC(=O)N[C@H](Cc1ccc2ccccc2c1)C(=O)N[C@H](Cc1ccc(Cl)cc1)C(=O)N[C@H](Cc1cccnc1)C(=O)N[C@@H](CO)C(=O)N[C@@H](Cc1ccc(NC(=O)[C@@H]2CC(=O)NC(=O)N2)cc1)C(=O)N[C@H](Cc1ccc(NC(=O)[C@@H]2CC(=O)NC(=O)N2)cc1)C(=O)N[C@@H](CC(C)C)C(=O)N[C@@H](CCCCNC(C)C)C(=O)N1CCC[C@H]1C(=O)N[C@H](C)C(N)=O |  | 10.8 nM | 1 nM
CC(=O)N[C@H](Cc1ccc2ccccc2c1)C(=O)N[C@H](Cc1ccc(Cl)cc1)C(=O)N[C@H](Cc1cccnc1)C(=O)N[C@@H](CO)C(=O)N[C@@H](Cc1ccc(NC(=O)[C@@H]2CC(=O)NC(=O)N2)cc1)C(=O)N[C@H](Cc1cccnc1)C(=O)N[C@@H](CC(C)C)C(=O)N[C@@H](CCCCNC(C)C)C(=O)N1CCC[C@H]1C(=O)N[C@H](C)C(N)=O |  | 2.8 nM | 2 nM
